Source: ChEMBL document CHEMBL3228024, “Prodrug analogues of the antitumor alkaloid camptothecin” (1979)
The source made the active and inactive calls. The rule behind the calls is not given here.

Tests used:
[1] = test system: B16; assay: Antitumor activity against mouse B16 cells allografted in mouse assessed as increase in mouse survival time at 14.6 mg/kg, iv for 4 to 9 days relative to control; format: functional
Outline: (§1)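 Run under NCI protocols 3B131 (B-16 melanocytic melanoma) and 3LL32 (Lewis lung carcinoma) in mice, ten mice per test group. Drug was injected every 4 days, with 20–30 uninjected control animals. Mean or median survival of treated mice over that of controls ×100 was reported as percentage increase in life span.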

[2] = test system: P388; assay: Cytotoxicity against mouse P388 cells; format: functional
[3] = test system: P388; assay: Cytotoxicity against mouse P388 cells relative to camptothecin; format: functional
[4] = test system: HeLa; assay: Antitumor activity against human HeLa cells assessed as inhibition of radioactive thymidine incorporation into acid-insoluble material by DNA sedimentation assay; format: functional, cell-based
[5] = test system: P388; assay: Antitumor activity against mouse P388 cells allografted in mouse assessed as increase in mouse survival time at 1.6 mg/kg, iv for 4 to 9 days relative to control; format: functional
Outline: (§2)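 Run under NCI protocols 3LE21 (L1210) and 3PS31 (P388) in mice, six mice per test group. Drug was injected daily for 9 days, with 20–30 uninjected control animals. Mean or median survival time of the treated group was divided by that of controls and multiplied by 100, then reported as percentage increase in life span.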

[6] = test system: L1210; assay: Antitumor activity against mouse L1210 cells allografted in mouse assessed as increase in mouse survival time at 14.3 mg/kg, iv for 4 to 9 days relative to control; format: functional; outline: as §2
[7] = test system: B16; assay: Antitumor activity against mouse B16 cells allografted in mouse assessed as increase in mouse survival time at 46 mg/kg, iv for 4 to 9 days relative to control; format: functional; outline: as §1
[8] = test system: Lewis lung carcinoma cell line; assay: Antitumor activity against mouse LLC cells allografted in mouse assessed as increase in mouse survival time at 14.6 mg/kg, iv for 4 to 9 days relative to control; format: functional; outline: as §1
[9] = test system: L1210; assay: Antitumor activity against mouse L1210 cells allografted in mouse assessed as increase in mouse survival time at 0.5 mg/kg, iv for 4 to 9 days relative to control; format: functional; outline: as §2
[10] = test system: L1210; assay: Antitumor activity against mouse L1210 cells allografted in mouse assessed as increase in mouse survival time at 4.8 mg/kg, iv for 4 to 9 days relative to control; format: functional; outline: as §2
[11] = test system: P388; assay: Antitumor activity against mouse P388 cells allografted in mouse assessed as increase in mouse survival time at 0.5 mg/kg, iv for 4 to 9 days relative to control; format: functional; outline: as §2
[12] = Cytotoxicity against human 9KB cells; format: functional
[13] = test system: L1210; assay: Antitumor activity against mouse L1210 cells allografted in mouse assessed as increase in mouse survival time at 1.6 mg/kg, iv for 4 to 9 days relative to control; format: functional; outline: as §2
[14] = Cytotoxicity against human 9KB cells relative to camptothecin; format: functional
[15] = test system: Lewis lung carcinoma cell line; assay: Antitumor activity against mouse LLC cells allografted in mouse assessed as increase in mouse survival time at 4 mg/kg, iv for 4 to 9 days relative to control; format: functional; outline: as §1
[16] = test system: Lewis lung carcinoma cell line; assay: Antitumor activity against mouse LLC cells allografted in mouse assessed as increase in mouse survival time at 44.4 mg/kg, iv for 4 to 9 days relative to control; format: functional; outline: as §1
[17] = test system: L1210; assay: Cytotoxicity against mouse L1210 cells relative to camptothecin; format: functional
[18] = test system: L1210; assay: Cytotoxicity against mouse L1210 cells; format: functional
[19] = test system: P388; assay: Antitumor activity against mouse P388 cells allografted in mouse assessed as increase in mouse survival time at 4.8 mg/kg, iv for 4 to 9 days relative to control; format: functional; outline: as §2
[20] = test system: P388; assay: Antitumor activity against mouse P388 cells allografted in mouse assessed as increase in mouse survival time at 14.3 mg/kg, iv for 4 to 9 days relative to control; format: functional; outline: as §2
[21] = test system: B16; assay: Antitumor activity against mouse B16 cells allografted in mouse assessed as increase in mouse survival time at 4 mg/kg, iv for 4 to 9 days relative to control; format: functional; outline: as §1
[22] = test system: P388; assay: Antitumor activity against mouse P388 cells allografted in mouse assessed as increase in mouse survival time at 2.5 mg/kg, iv for 6 days relative to control; format: functional
Outline: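 NCI P388 protocol 3PS31 in mice, six mice per test group. Drug was injected daily for only 6 days, with 20–30 uninjected controls. The value is the mean or median survival time of treated mice over that of controls ×100, reported as percentage increase in life span.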

[23] = test system: L1210; assay: Antitumor activity against mouse L1210 cells allografted in mouse assessed as increase in mouse survival time at 6.5 mg/kg, iv for 4 to 9 days relative to control; format: functional; outline: as §2
[24] = test system: P388; assay: Antitumor activity against mouse P388 cells allografted in mouse assessed as increase in mouse survival time at 6.5 mg/kg, iv for 4 to 9 days relative to control; format: functional
Outline: (§3)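 Mice bearing P388 leukemia (NCI protocol 3PS31), six mice per test, drug injected daily for 9 days (in some tests for only 6 days). Controls were 20–30 animals receiving no injection. Activity was expressed as mean/median survival time of the test group divided by that of the control group ×100.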

[25] = test system: P388; assay: Antitumor activity against mouse P388 cells allografted in mouse assessed as increase in mouse survival time at 6.4 mg/kg, iv for 4 to 9 days relative to control; format: functional; outline: as §2
[26] = test system: P388; assay: Antitumor activity against mouse P388 cells allografted in mouse assessed as increase in mouse survival time at 45 mg/kg, iv for 4 to 9 days relative to control; format: functional; outline: as §2
[27] = test system: P388; assay: Antitumor activity against mouse P388 cells allografted in mouse assessed as increase in mouse survival time at 23 mg/kg, iv for 4 to 9 days relative to control; format: functional; outline: as §2
[28] = test system: P388; assay: Antitumor activity against mouse P388 cells allografted in mouse assessed as increase in mouse survival time at 5.1 mg/kg, iv for 4 to 9 days relative to control; format: functional; outline: as §2
[29] = test system: L1210; assay: Antitumor activity against mouse L1210 cells allografted in mouse assessed as increase in mouse survival time at 62.5 mg/kg, iv for 4 to 9 days relative to control; format: functional; outline: as §2
[30] = test system: L1210; assay: Antitumor activity against mouse L1210 cells allografted in mouse assessed as increase in mouse survival time at 5.1 mg/kg, iv for 4 to 9 days relative to control; format: functional; outline: as §2
[31] = test system: P388; assay: Antitumor activity against mouse P388 cells allografted in mouse assessed as increase in mouse survival time at 18.9 mg/kg, iv for 4 to 9 days relative to control; format: functional; outline: as §2
[32] = test system: L1210; assay: Antitumor activity against mouse L1210 cells allografted in mouse assessed as increase in mouse survival time at 18.9 mg/kg, iv for 4 to 9 days relative to control; format: functional; outline: as §2
[33] = test system: L1210; assay: Antitumor activity against mouse L1210 cells allografted in mouse assessed as increase in mouse survival time at 3.3 mg/kg, iv for 4 to 9 days relative to control; format: functional; outline: as §2
[34] = test system: L1210; assay: Antitumor activity against mouse L1210 cells allografted in mouse assessed as increase in mouse survival time at 10 mg/kg, iv for 4 to 9 days relative to control; format: functional; outline: as §2
[35] = test system: L1210; assay: Antitumor activity against mouse L1210 cells allografted in mouse assessed as increase in mouse survival time at 1.1 mg/kg, iv for 4 to 9 days relative to control; format: functional; outline: as §2
[36] = test system: P388; assay: Antitumor activity against mouse P388 cells allografted in mouse assessed as increase in mouse survival time at 3.3 mg/kg, iv for 4 to 9 days relative to control; format: functional; outline: as §2
[37] = test system: P388; assay: Antitumor activity against mouse P388 cells allografted in mouse assessed as increase in mouse survival time at 1.1 mg/kg, iv for 4 to 9 days relative to control; format: functional; outline: as §2
[38] = test system: L1210; assay: Antitumor activity against mouse L1210 cells allografted in mouse assessed as increase in mouse survival time at 0.4 mg/kg, iv for 4 to 9 days relative to control; format: functional; outline: as §2
[39] = test system: P388; assay: Antitumor activity against mouse P388 cells allografted in mouse assessed as increase in mouse survival time at 10 mg/kg, iv for 4 to 9 days relative to control; format: functional; outline: as §2
[40] = test system: P388; assay: Antitumor activity against mouse P388 cells allografted in mouse assessed as increase in mouse survival time at 0.4 mg/kg, iv for 4 to 9 days relative to control; format: functional; outline: as §2
[41] = test system: P388; assay: Antitumor activity against mouse P388 cells allografted in mouse assessed as increase in mouse survival time at 62.5 mg/kg, iv for 4 to 9 days relative to control; format: functional; outline: as §3
[42] = test system: L1210; assay: Antitumor activity against mouse L1210 cells allografted in mouse assessed as increase in mouse survival time at 1.2 mg/kg, iv for 4 to 9 days relative to control; format: functional; outline: as §2
[43] = test system: P388; assay: Antitumor activity against mouse P388 cells allografted in mouse assessed as increase in mouse survival time at 3.7 mg/kg, iv for 4 to 9 days relative to control; format: functional; outline: as §2
[44] = test system: L1210; assay: Antitumor activity against mouse L1210 cells allografted in mouse assessed as increase in mouse survival time at 11.1 mg/kg, iv for 4 to 9 days relative to control; format: functional; outline: as §2
[45] = test system: L1210; assay: Antitumor activity against mouse L1210 cells allografted in mouse assessed as increase in mouse survival time at 3.7 mg/kg, iv for 4 to 9 days relative to control; format: functional; outline: as §2
[46] = test system: P388; assay: Antitumor activity against mouse P388 cells allografted in mouse assessed as increase in mouse survival time at 1.2 mg/kg, iv for 4 to 9 days relative to control; format: functional; outline: as §2
[47] = test system: P388; assay: Antitumor activity against mouse P388 cells allografted in mouse assessed as increase in mouse survival time at 11.1 mg/kg, iv for 4 to 9 days relative to control; format: functional; outline: as §2

Compound: CCCCCC(=O)OCc1c([C@@](O)(CC)C(=O)NC(C)C)cc2n(c1=O)Cc1cc3ccccc3nc1-2
- T/C [1]: 109%
- EC50 ([2]; Mus musculus, P388, read-out: ED50 (the source's name)): 1200 nM
- Activity [3]: 0.01%
- inhibition [4]: Active
- T/C [5]: 107%
- T/C [6]: 133%
- T/C [7]: 109%
- T/C [8]: 147%
- T/C [9]: 105%
- T/C [10]: 116%
- T/C [11]: 107%
- ED50 [12]: 8.1 ×10⁻⁵ umol/ml
- T/C [13]: 105%
- Activity [14]: 29%
- T/C [15]: 163%
- T/C [16]: 134%
- Activity [17]: 2%
- ED50 [18]: 5.5 ×10⁻⁴ umol/ml
- T/C [19]: 139%
- T/C [20]: 155%
- T/C [21]: 110%

Compound: C=CC(=O)OCc1c([C@@](O)(CC)C(=O)NC(C)C)cc2n(c1=O)Cc1cc3ccccc3nc1-2
- ED50 [2]: 3.9 ×10⁻⁴ umol/ml
- Activity [3]: 0.45%
- T/C [22]: 165%
- T/C [23]: 125%
- T/C [24]: 155%
- ED50 [12]: 6.9 ×10⁻⁵ umol/ml
- Activity [14]: 25%
- Activity [17]: 2.7%
- ED50 [18]: 7.6 ×10⁻⁴ umol/ml

Compound: CC[C@@](O)(C(=O)NC(C)C)c1cc2n(c(=O)c1Cn1ccnc1)Cc1cc3ccccc3nc1-2
- T/C [25]: 105%
- T/C [26]: 92%
- T/C [27]: 89%

Compound: CC[C@@](O)(C(=O)NC(C)C)c1cc2n(c(=O)c1CN1CCCC1)Cc1cc3ccccc3nc1-2
- ED50 [2]: 1.1 ×10⁻⁴ umol/ml
- Activity [3]: 0.13%
- T/C [28]: 111%
- T/C [29]: 113%
- T/C [30]: 109%
- T/C [31]: 126%
- T/C [32]: 101%
- ED50 [12]: 2.2 ×10⁻⁵ umol/ml
- Activity [14]: 7.8%
- Activity [17]: 23%
- ED50 [18]: 6.5 ×10⁻⁵ umol/ml

Compound: CC[C@@]1(O)C(=O)OCc2c1cc1n(c2=O)Cc2cc3ccccc3nc2-1 [CAMPTOTHECIN]
- T/C [33]: 168%
- T/C [34]: 85%
- ED50 [2]: 8.6 ×10⁻⁶ umol/ml
- T/C [35]: 131%
- T/C [36]: 204%
- T/C [37]: 147%
- T/C [38]: 114%
- T/C [39]: 81%
- ED50 [12]: <2.8 ×10⁻⁶ umol/ml
- T/C [40]: 137%
- ED50 [18]: 2.8 ×10⁻⁶ umol/ml

Compound: CC[C@@](O)(C(=O)NC(C)C)c1cc2n(c(=O)c1CN1CCCC1)Cc1cc3ccccc3nc1-2.Cl
- T/C [41]: 125%

Compound: CC[C@@](O)(C(=O)[O-])c1cc2n(c(=O)c1CO)Cc1cc3ccccc3nc1-2.[Na+]
- T/C [42]: 147%
- T/C [43]: 85%
- inhibition [4]: Active
- T/C [44]: 74%
- T/C [38]: 116%
- T/C [45]: 114%
- T/C [46]: 168%
- T/C [47]: 67%
- T/C [40]: 139%
